# Experiments:
# [1] = target: T1, Transient receptor potential cation channel subfamily A member 1 (Rattus norvegicus, UniProt Q6RI86); test: Antagonist activity at rat TRPA1 receptor expressed in HEK293 cells assessed as inhibition of allyl isothiocyanate-induced intracellular Ca2+ elevation incubated for 5 mins prior to allyl isothiocyanate-stimulation by spectrofluorimetric analysis; assay type: cell-based
# How it was run: (§1)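 Fluo-4-loaded HEK293 cells stably expressing human TRPV1 or rat TRPA1, in Tyrode's buffer pH 7.4, received test compound in the cuvette 5 min before agonist: capsaicin 0.1 µM for TRPV1, AITC 100 µM for TRPA1. The [Ca²⁺]i rise with agonist alone was set to 100%. IC50 came from a variable-slope sigmoidal fit. Untransfected-cell signal was subtracted.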
# [2] = target: Transient receptor potential cation channel subfamily A member 1 (Rattus norvegicus) (UniProt Q6RI86); test: Agonist activity at rat TRPA1 receptor expressed in HEK293 cells assessed as increase in intracellular Ca2+ concentration by spectrofluorimetric analysis relative to allyl isothiocyanate; assay type: cell-based
# Chain of Transient receptor potential cation channel subfamily A member 1 (Rattus norvegicus) (Q6RI86 whole entry): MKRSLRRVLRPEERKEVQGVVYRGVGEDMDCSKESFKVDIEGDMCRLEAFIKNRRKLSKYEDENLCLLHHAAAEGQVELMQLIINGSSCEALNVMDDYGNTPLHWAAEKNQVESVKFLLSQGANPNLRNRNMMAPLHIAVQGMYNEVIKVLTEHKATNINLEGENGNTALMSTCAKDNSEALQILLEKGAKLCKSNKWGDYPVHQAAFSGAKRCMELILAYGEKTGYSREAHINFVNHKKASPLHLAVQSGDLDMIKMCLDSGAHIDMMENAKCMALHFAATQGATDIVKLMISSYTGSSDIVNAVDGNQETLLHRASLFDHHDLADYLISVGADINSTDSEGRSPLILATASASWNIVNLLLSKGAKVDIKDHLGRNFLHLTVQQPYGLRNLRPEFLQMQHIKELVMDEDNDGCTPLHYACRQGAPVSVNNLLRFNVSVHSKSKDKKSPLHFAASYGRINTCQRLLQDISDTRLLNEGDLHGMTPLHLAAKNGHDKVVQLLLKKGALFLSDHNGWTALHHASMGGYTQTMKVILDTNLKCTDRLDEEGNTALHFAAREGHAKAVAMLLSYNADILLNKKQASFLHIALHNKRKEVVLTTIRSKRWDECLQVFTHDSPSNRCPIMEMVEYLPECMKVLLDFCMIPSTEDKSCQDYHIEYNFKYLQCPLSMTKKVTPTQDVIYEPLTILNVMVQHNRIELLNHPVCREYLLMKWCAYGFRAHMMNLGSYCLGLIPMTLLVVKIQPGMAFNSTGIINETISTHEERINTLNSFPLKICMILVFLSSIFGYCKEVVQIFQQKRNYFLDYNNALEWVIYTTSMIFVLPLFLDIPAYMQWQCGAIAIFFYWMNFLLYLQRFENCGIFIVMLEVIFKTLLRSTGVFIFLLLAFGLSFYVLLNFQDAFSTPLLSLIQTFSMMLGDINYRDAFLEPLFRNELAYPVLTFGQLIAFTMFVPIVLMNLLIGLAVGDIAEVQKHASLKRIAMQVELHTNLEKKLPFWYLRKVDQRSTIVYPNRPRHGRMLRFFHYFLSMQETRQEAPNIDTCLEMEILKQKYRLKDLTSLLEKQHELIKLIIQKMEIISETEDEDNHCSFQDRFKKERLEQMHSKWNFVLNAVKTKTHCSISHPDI
# How it was run: (§2)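 HEK293 cells stably transfected with human TRPV1 or rat TRPA1 cDNA (pcDNA3, G-418 selection) were loaded 1 h at room temperature with Fluo-4-AM, washed and suspended in Tyrode's buffer pH 7.4. [Ca²⁺]i was read by stirred-cuvette spectrofluorimetry before and after adding test compound at various concentrations. Signal from untransfected cells was subtracted. Efficacy was taken as percent of ionomycin (4 µM) for TRPV1 and percent of allyl isothiocyanate (100 µM) for TRPA1; EC50 was also derived.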
# [3] = target: T1, Transient receptor potential cation channel subfamily A member 1; test: Agonist activity at rat TRPA1 receptor expressed in HEK293 cells assessed as increase in intracellular Ca2+ concentration by spectrofluorimetric analysis; assay type: cell-based; how it was run: as §2
# [4] = target: T2, Transient receptor potential cation channel subfamily V member 1 (Homo sapiens, UniProt Q8NER1); test: Antagonist activity at human TRPV1 receptor expressed in HEK293 cells assessed as inhibition of capsaicin-induced intracellular Ca2+ elevation incubated for 5 mins prior to capsaicin-stimulation by spectrofluorimetric analysis; assay type: cell-based; how it was run: as §1
# T2 sequence (Q8NER1 whole entry): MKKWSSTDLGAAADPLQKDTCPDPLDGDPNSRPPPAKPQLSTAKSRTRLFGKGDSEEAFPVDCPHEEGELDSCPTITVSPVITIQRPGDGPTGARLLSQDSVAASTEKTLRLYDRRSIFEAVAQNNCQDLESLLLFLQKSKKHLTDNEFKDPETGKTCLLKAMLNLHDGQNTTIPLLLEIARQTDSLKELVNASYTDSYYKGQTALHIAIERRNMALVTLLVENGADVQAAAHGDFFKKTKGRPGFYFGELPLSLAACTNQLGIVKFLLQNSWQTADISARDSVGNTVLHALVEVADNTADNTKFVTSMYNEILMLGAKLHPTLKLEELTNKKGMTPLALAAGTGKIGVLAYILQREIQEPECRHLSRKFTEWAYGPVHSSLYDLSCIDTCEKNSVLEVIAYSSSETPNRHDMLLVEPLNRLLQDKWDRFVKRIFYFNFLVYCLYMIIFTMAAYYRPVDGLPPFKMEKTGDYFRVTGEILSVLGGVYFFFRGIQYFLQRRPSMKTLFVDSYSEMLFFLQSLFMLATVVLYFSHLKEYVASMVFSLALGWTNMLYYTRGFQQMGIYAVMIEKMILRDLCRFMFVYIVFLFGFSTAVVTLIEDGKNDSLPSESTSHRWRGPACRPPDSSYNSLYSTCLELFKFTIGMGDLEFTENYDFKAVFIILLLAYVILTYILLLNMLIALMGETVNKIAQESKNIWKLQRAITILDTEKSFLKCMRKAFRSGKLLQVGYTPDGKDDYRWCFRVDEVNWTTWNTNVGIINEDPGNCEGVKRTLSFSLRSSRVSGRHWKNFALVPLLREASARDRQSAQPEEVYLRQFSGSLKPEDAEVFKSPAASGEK
# [5] = target: T2, Transient receptor potential cation channel subfamily V member 1; test: Agonist activity at human TRPV1 receptor expressed in HEK293 cells assessed as increase in intracellular Ca2+ concentration by spectrofluorimetric analysis relative to ionomycin; assay type: cell-based; how it was run: as §2
# Monoglyceride lipase = target: T3, Monoglyceride lipase (Homo sapiens, UniProt Q99685); test: Inhibition of MAGL (unknown origin) expressed in African green monkey COS7 cell cytosolic fraction assessed as [3H]2-AG hydrolysis to [3H]arachidonic acid after 20 mins by beta counting analysis; design: species or system COS-7
# T3 sequence (Q99685 whole entry): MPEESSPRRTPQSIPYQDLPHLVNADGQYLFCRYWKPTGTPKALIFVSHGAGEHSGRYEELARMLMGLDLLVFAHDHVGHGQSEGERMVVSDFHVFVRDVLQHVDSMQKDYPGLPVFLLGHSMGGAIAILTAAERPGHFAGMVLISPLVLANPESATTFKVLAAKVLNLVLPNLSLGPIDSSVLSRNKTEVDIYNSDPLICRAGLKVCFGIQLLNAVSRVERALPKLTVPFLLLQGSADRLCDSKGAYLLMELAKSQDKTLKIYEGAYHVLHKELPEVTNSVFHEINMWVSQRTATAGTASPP
# [6] = target: T4, Fatty-acid amide hydrolase 1 (Rattus norvegicus, UniProt P97612); test: Inhibition of FAAH in rat brain membranes assessed as [14C]AEA hydrolysis to [14C]Ethanolamine after 30 mins by scintillation counting analysis; assay type: cell membranes
# T4 sequence (P97612 whole entry): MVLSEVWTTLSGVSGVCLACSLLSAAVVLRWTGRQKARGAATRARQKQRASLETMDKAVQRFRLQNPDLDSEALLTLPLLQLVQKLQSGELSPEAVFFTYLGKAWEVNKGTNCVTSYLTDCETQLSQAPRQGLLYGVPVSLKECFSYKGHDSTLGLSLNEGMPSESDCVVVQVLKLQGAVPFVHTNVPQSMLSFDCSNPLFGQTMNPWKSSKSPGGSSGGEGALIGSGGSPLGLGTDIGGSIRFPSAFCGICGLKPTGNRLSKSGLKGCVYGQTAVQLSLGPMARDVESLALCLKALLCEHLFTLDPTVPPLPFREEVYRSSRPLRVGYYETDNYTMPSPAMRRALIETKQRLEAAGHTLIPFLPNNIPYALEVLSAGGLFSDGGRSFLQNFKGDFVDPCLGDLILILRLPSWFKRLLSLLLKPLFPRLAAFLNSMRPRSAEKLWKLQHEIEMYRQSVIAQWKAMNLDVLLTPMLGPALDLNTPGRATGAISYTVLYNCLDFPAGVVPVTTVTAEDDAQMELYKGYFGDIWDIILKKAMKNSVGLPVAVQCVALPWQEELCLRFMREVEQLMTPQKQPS
# How it was run: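 Rat brain membranes were incubated with [¹⁴C]AEA in 50 mM Tris-HCl pH 9 for 30 min at 37 °C. Released [¹⁴C]ethanolamine in the aqueous phase was counted by scintillation after CHCl₃/CH₃OH 2/1 extraction. IC50 was the concentration giving 50% inhibition.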
# [7] = target: T2, Transient receptor potential cation channel subfamily V member 1; test: Agonist activity at human TRPV1 receptor expressed in HEK293 cells assessed as increase in intracellular Ca2+ concentration by spectrofluorimetric analysis; assay type: cell-based; how it was run: as §2
# T1 sequence (Q6RI86 whole entry): as the sequence (Q6RI86 whole entry) above
IC50 [1] [µM],Efficacy [2] [%],EC50 [3] [µM],IC50 [4] [µM],Efficacy [5] [%],IC50 (Monoglyceride lipase) [µM],IC50 [6] [µM],EC50 [7] [µM],SMILES
49.4,101,26.9,> 100,< 10,,,,CN(C)C(=O)n1nnnc1Cc1ccc(-c2ccccc2)cc1
45.2,349,48.7,> 100,< 10,> 1,0.0355,,Cc1ccccc1-c1ccc(Cc2nnnn2C(=O)N(C)C)cc1
83.1,< 10,,91.8,< 10,,0.0071,,CN(C)C(=O)n1nnc(Cc2ccc(-c3cccc(C(N)=O)c3)cc2)n1
> 100,30.7,50.1,> 100,21.3,> 1,0.011,32.3,CN(C)C(=O)n1nnnc1Cc1ccc(-c2cccc(C(N)=O)c2)cc1
11.2,186,20.1,31.3,14.5,,,5,CN(C)C(=O)n1nnc(Cc2ccc(-c3ccccc3)cc2)n1
92.1,< 10,,47.6,15.9,,0.0116,1.7,CN(CCCCc1ccccc1)C(=O)n1nnc(Cc2ccc(-c3ccccc3)cc2)n1
17.8,187,15,78.9,< 10,,0.0485,,Cc1cccc(-c2ccc(Cc3nnn(C(=O)N(C)C)n3)cc2)c1
> 100,< 10,,> 100,< 10,> 1,0.0147,,CC(=O)c1cccc(-c2ccc(Cc3nnnn3C(=O)N(C)C)cc2)c1
18.9,202,15.9,> 100,< 10,,0.0517,,Cc1ccccc1-c1ccc(Cc2nnn(C(=O)N(C)C)n2)cc1
28,445,53.3,> 100,< 10,,0.0402,,CN(C)C(=O)n1nnc(Cc2ccc(-c3ccccc3O)cc2)n1
> 100,< 10,,> 100,< 10,,0.0106,,CN(C)C(=O)n1nnnc1Cc1ccc(-c2cccc(CO)c2)cc1
12.5,106,6.5,22.6,67.4,> 1,0.0382,5.9,O=C(N1CCCCC1)n1nnnc1Cc1ccc(-c2ccccc2)cc1
97.2,< 10,,> 100,< 10,,0.0342,,CC(=O)c1cccc(-c2ccc(Cc3nnn(C(=O)N(C)C)n3)cc2)c1
15.9,388,19.7,> 100,28,> 1,0.0071,22.5,Cc1ccc(-c2ccc(Cc3nnnn3C(=O)N(C)C)cc2)cc1
21.5,130,3.7,7.4,66.7,,0.0681,1.8,O=C(N1CCCCC1)n1nnc(Cc2ccc(-c3ccccc3)cc2)n1
70.6,67.3,24.4,> 100,< 10,,0.0075,,CN(C)C(=O)n1nnc(Cc2ccc(-c3ccc(CO)cc3)cc2)n1
15,53.9,13.5,7.6,34.1,> 1,0.0867,2.5,CN(Cc1ccc2ccccc2c1)C(=O)n1nnnc1Cc1ccc(-c2ccccc2)cc1
24.3,< 10,,4.5,36.1,,0.0169,11.9,CN(Cc1ccc2ccccc2c1)C(=O)n1nnc(Cc2ccc(-c3ccccc3)cc2)n1
> 100,< 10,,> 100,< 10,,0.0107,,CN(C)C(=O)n1nnc(Cc2ccc(-c3cccc(CO)c3)cc2)n1
30.2,109,14.6,> 100,< 10,,0.0054,,CN(C)C(=O)n1nnc(Cc2ccc(-c3ccc(O)cc3)cc2)n1
> 100,40.5,21.7,> 100,< 10,> 1,0.0167,,CN(C)C(=O)n1nnnc1Cc1ccc(-c2ccc(O)cc2)cc1
91.2,< 10,,> 100,< 10,,0.0123,,COC(=O)c1cccc(-c2ccc(Cc3nnn(C(=O)N(C)C)n3)cc2)c1
52.6,58.7,24.2,> 100,< 10,> 1,0.0374,,CN(C)C(=O)n1nnnc1Cc1ccc(-c2ccc(CO)cc2)cc1
14.9,84.7,4.9,18.3,45.6,> 1,0.725,13.4,CN(C(=O)n1nnnc1Cc1ccc(-c2ccccc2)cc1)C1CCCCC1
10.5,275,10.3,20.6,33.3,,0.0462,4.8,Cc1ccc(-c2ccc(Cc3nnn(C(=O)N(C)C)n3)cc2)cc1
> 100,228,59.7,> 100,< 10,> 1,0.0156,,CN(C)C(=O)n1nnnc1Cc1ccc(-c2ccccc2O)cc1
> 100,35.7,26.8,67.4,20,,0.003,25,CN(C)C(=O)n1nnnc1Cc1ccc(-c2cccc(O)c2)cc1
99.8,< 10,,> 100,< 10,> 1,0.0121,,COC(=O)c1cccc(-c2ccc(Cc3nnnn3C(=O)N(C)C)cc2)c1
83.7,89.9,20.1,7.1,45.7,> 1,0.0213,1.5,CN(CCCCc1ccccc1)C(=O)n1nnnc1Cc1ccc(-c2ccccc2)cc1
